{"source": "ChEMBL document CHEMBL4680121", "about": "“Development of (4-methoxyphenyl)-1H-tetrazol-5-amine regioisomers as a new class of selective antitubercular agents” (Eur J Med Chem, 2020)", "type_in_all_cases": "functional", "key": {"[1]": {"system": "Mycobacterium tuberculosis", "experiment": "Antitubercular activity against PAS/INH/EMB/RMP-resistant Mycobacterium tuberculosis Spec.210 assessed as inhibition of microbial growth incubated for 1 week by MABA method", "details": "Mycobacterium tuberculosis, 210, 168 h; time 1 weeks", "method_in_brief": "(§1)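 Microplate Alamar Blue assay in Middlebrook 7H9 broth with 10% OADC. Inoculum from fresh LJ culture was adjusted to McFarland 1 and diluted 1:20. DMSO stocks were two-fold serially diluted to final 0.125–512 µg/ml, with growth and sterile controls. Plates ran 1 week at 37 °C, then Alamar blue was added for 24 h. MIC is the lowest concentration preventing the blue-to-pink change.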"}, "[2]": {"system": "Mycobacterium tuberculosis", "experiment": "Antitubercular activity against INH-resistant Mycobacterium tuberculosis Spec.800 harboring InhA promoter mutation assessed as inhibition of microbial growth incubated for 1 week by MABA method", "details": "time 1 weeks", "method_in_brief": "as §1"}, "[3]": {"system": "Mycobacterium tuberculosis", "experiment": "Antitubercular activity against PAS/INH/EMB/RMP-resistant Mycobacterium tuberculosis Spec.210 assessed as fractional inhibitory concentration index in presence of 1/2 x MIC rifampicin incubated for 14 days by MABA method", "details": "time 14 day", "method_in_brief": "(§2)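 Interaction analysis in Middlebrook 7H9 with 10% OADC. Combination MICs came from mixing the derivative (1 to 1/32 MIC) with the reference drug at 1/2 MIC, and the reverse, after 14 days at 37 °C with McFarland 1 inoculum. FICI was calculated from the combination MIC values and the MICs alone.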"}, "[4]": {"system": "Mycobacterium tuberculosis", "experiment": "Antitubercular activity against PAS/INH/EMB/RMP-resistant Mycobacterium tuberculosis Spec.210 assessed as fractional inhibitory concentration index in presence of 1/2 x MIC ethambutol incubated for 14 days by MABA method", "details": "time 14 day", "method_in_brief": "as §2"}, "[5]": {"system": "Mycobacterium tuberculosis", "experiment": "Antitubercular activity against INH-resistant Mycobacterium tuberculosis Spec.800 harboring InhA promoter mutation assessed as fractional inhibitory concentration index in presence of 1/2 x MIC rifampicin incubated for 14 days by MABA method", "details": "time 14 day", "method_in_brief": "as §2"}, "[6]": {"system": "Mycobacterium tuberculosis", "experiment": "Antitubercular activity against INH-resistant Mycobacterium tuberculosis Spec.800 harboring InhA promoter mutation assessed as fractional inhibitory concentration index in presence of 1/2 x MIC isoniazid incubated for 14 days by MABA method", "details": "time 14 day", "method_in_brief": "as §2"}, "[7]": {"system": "Mycobacterium tuberculosis", "experiment": "Antitubercular activity against INH-resistant Mycobacterium tuberculosis Spec.800 harboring InhA promoter mutation assessed as fractional inhibitory concentration index in presence of 1/2 x MIC ethambutol incubated for 14 days by MABA method", "details": "time 14 day", "method_in_brief": "as §2"}, "[8]": {"system": "Mycobacterium tuberculosis", "experiment": "Antitubercular activity against PAS/INH/EMB/RMP-resistant Mycobacterium tuberculosis Spec.210 assessed as reduction in bacterial growth incubated for 14 days in presence of 1/2 x MIC isoniazid by MABA method", "details": "Mycobacterium tuberculosis, 210, 336 h; time 14 day", "method_in_brief": "(§3)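 Checkerboard-style combination in Middlebrook 7H9 broth with 10% OADC. The test derivative was varied from 1 to 1/32 of its MIC, and the reference drug was fixed at 1/2 its own MIC. Single-agent MICs were determined first by MABA. Samples of 4 ml received inoculum at 1 McFarland and were incubated 14 days at 37 °C. The endpoint was the lowest derivative concentration that inhibited growth.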"}, "[9]": {"system": "Mycobacterium tuberculosis", "experiment": "Antitubercular activity against PAS/INH/EMB/RMP-resistant Mycobacterium tuberculosis Spec.210 assessed as reduction in bacterial growth incubated for 14 days in presence of 1/2 x MIC streptomycin by MABA method", "details": "Mycobacterium tuberculosis, 210, 336 h; time 14 day", "method_in_brief": "as §3"}, "[10]": {"system": "Mycobacterium tuberculosis", "experiment": "Antitubercular activity against PAS/INH/EMB/RMP-resistant Mycobacterium tuberculosis Spec.210 assessed as rifampicin MIC incubated for 14 days in presence of rifampicin by MABA method", "details": "Mycobacterium tuberculosis, 210, 336 h; time 14 day", "method_in_brief": "(§4)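 Combination assay in Middlebrook 7H9 broth with 10% OADC. The reference drug (INH, RMP, SM or EMB) was varied from 1 to 1/32 of its MIC, and the test derivative was fixed at 1/2 its own MIC. Single-agent MICs were determined first by MABA. Inoculum was 1 McFarland, with 14 days of incubation at 37 °C. The endpoint was the lowest reference-drug concentration that inhibited growth.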"}, "[11]": {"system": "Mycobacterium tuberculosis", "experiment": "Antitubercular activity against PAS/INH/EMB/RMP-resistant Mycobacterium tuberculosis Spec.210 assessed as isoniazid MIC incubated for 14 days in presence of isoniazid by MABA method", "details": "Mycobacterium tuberculosis, 210, 336 h; time 14 day", "method_in_brief": "(§5)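 In Middlebrook 7H9 with 10% OADC, the reference drug (INH, RMP, SM or EMB) at 1 to 1/32 of its MIC alone was mixed with the test derivative fixed at 1/2 its MIC. 4 ml samples were inoculated with McFarland 1 suspension and incubated 14 days at 37 °C. MIC is the lowest drug concentration in combination that inhibited growth.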"}, "[12]": {"system": "Mycobacterium tuberculosis", "experiment": "Antitubercular activity against PAS/INH/EMB/RMP-resistant Mycobacterium tuberculosis Spec.210 assessed as streptomycin MIC incubated for 14 days in presence of streptomycin by MABA method", "details": "Mycobacterium tuberculosis, 210, 336 h; time 14 day", "method_in_brief": "as §4"}, "[13]": {"system": "Mycobacterium tuberculosis", "experiment": "Antitubercular activity against PAS/INH/EMB/RMP-resistant Mycobacterium tuberculosis Spec.210 assessed as ethambutol MIC incubated for 14 days in presence of ethambutol by MABA method", "details": "Mycobacterium tuberculosis, 210, 336 h; time 14 day", "method_in_brief": "as §5"}, "[14]": {"system": "Mycobacterium tuberculosis", "experiment": "Antitubercular activity against INH-resistant Mycobacterium tuberculosis Spec.800 assessed as reduction in bacterial growth incubated for 14 days in presence of 1/2 x MIC rifampicin by MABA method", "details": "Mycobacterium tuberculosis, 800, 336 h; time 14 day", "method_in_brief": "(§6)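 Checkerboard-type combination in Middlebrook 7H9 with 10% OADC. The test derivative at 1 to 1/32 of its MIC alone was mixed with the reference drug fixed at 1/2 its MIC. 4 ml samples were inoculated with McFarland 1 suspension and incubated 14 days at 37 °C. MIC is the lowest derivative concentration in combination that inhibited growth in liquid medium.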"}, "[15]": {"system": "Mycobacterium tuberculosis", "experiment": "Antitubercular activity against INH-resistant Mycobacterium tuberculosis Spec.800 assessed as reduction in bacterial growth incubated for 14 days in presence of 1/2 x MIC streptomycin by MABA method", "details": "Mycobacterium tuberculosis, 800, 336 h; time 14 day", "method_in_brief": "as §6"}, "[16]": {"system": "Mycobacterium tuberculosis", "experiment": "Antitubercular activity against INH-resistant Mycobacterium tuberculosis Spec.800 assessed as reduction in bacterial growth incubated for 14 days in presence of 1/2 x MIC ethambutol by MABA method", "details": "Mycobacterium tuberculosis, 800, 336 h; time 14 day", "method_in_brief": "as §6"}, "[17]": {"system": "Mycobacterium tuberculosis", "experiment": "Antitubercular activity against INH-resistant Mycobacterium tuberculosis Spec.800 assessed as rifampicin MIC incubated for 14 days in presence of rifampicin by MABA method", "details": "Mycobacterium tuberculosis, 800, 336 h; time 14 day", "method_in_brief": "as §5"}, "[18]": {"system": "Mycobacterium tuberculosis", "experiment": "Antitubercular activity against INH-resistant Mycobacterium tuberculosis Spec.800 assessed as isoniazid MIC incubated for 14 days in presence of isoniazid by MABA method", "details": "Mycobacterium tuberculosis, 800, 336 h; time 14 day", "method_in_brief": "as §5"}, "[19]": {"system": "Mycobacterium tuberculosis", "experiment": "Antitubercular activity against INH-resistant Mycobacterium tuberculosis Spec.800 assessed as ethambutol MIC incubated for 14 days in presence of ethambutol by MABA method", "details": "Mycobacterium tuberculosis, 800, 336 h; time 14 day", "method_in_brief": "as §5"}, "[20]": {"system": "Mycobacterium tuberculosis", "experiment": "Potency index, Ratio of ethambutol MIC to test compound MIC for antitubercular activity against PAS/INH/EMB/RMP-resistant Mycobacterium tuberculosis Spec.210 assessed as inhibition of microbial growth incubated for 1 week by MABA method", "details": "time 1 weeks"}, "[21]": {"system": "Mycobacterium tuberculosis", "experiment": "Potency index, Ratio of isoniazid MIC to test compound MIC for antitubercular activity against PAS/INH/EMB/RMP-resistant Mycobacterium tuberculosis Spec.210 assessed as inhibition of microbial growth incubated for 1 week by MABA method", "details": "time 1 weeks"}, "[22]": {"system": "Mycobacterium tuberculosis", "experiment": "Potentiation of streptomycin-induced antimycobacterial activity against INH-resistant Mycobacterium tuberculosis Spec.800 harboring InhA promoter mutation assessed as fold decrease in streptomycin MIC at 1/2X MIC incubated for 14 days in presence of streptomycin by MABA method", "details": "time 14 day", "method_in_brief": "as §4"}}}
{"smiles": "COc1ccc(-n2nnnc2Nc2cccc(Br)c2)cc1", "values": [{"measurement": "MIC", "setting": "[1]", "result": 2, "unit": "µg/mL"}, {"measurement": "MIC", "setting": "[2]", "result": 128, "unit": "µg/mL"}, {"measurement": "fractional inhibitory concentration index (FICI)", "setting": "[3]", "result": 0.5}, {"measurement": "fractional inhibitory concentration index (FICI)", "setting": "[4]", "result": 1.5}, {"measurement": "fractional inhibitory concentration index (FICI)", "setting": "[5]", "result": 0.75}, {"measurement": "fractional inhibitory concentration index (FICI)", "setting": "[6]", "result": 0.625}, {"measurement": "fractional inhibitory concentration index (FICI)", "setting": "[7]", "result": 0.75}, {"measurement": "MIC", "setting": "[8]", "result": 0.25, "unit": "µg/mL"}, {"measurement": "MIC", "setting": "[9]", "result": 0.5, "unit": "µg/mL"}, {"measurement": "MIC", "setting": "[10]", "result": 8, "unit": "µg/mL"}, {"measurement": "MIC", "setting": "[11]", "result": 16, "unit": "µg/mL"}, {"measurement": "MIC", "setting": "[12]", "result": 16, "unit": "µg/mL"}, {"measurement": "MIC", "setting": "[13]", "result": 16, "unit": "µg/mL"}, {"measurement": "MIC", "setting": "[14]", "result": 64, "unit": "µg/mL"}, {"measurement": "MIC", "setting": "[15]", "result": 8, "unit": "µg/mL"}, {"measurement": "MIC", "setting": "[16]", "result": 32, "unit": "µg/mL"}, {"measurement": "MIC", "setting": "[17]", "result": 0.25, "unit": "µg/mL"}, {"measurement": "MIC", "setting": "[18]", "result": 1, "unit": "µg/mL"}, {"measurement": "MIC", "setting": "[19]", "result": 1, "unit": "µg/mL"}, {"measurement": "Ratio", "setting": "[20]", "result": 16}, {"measurement": "Ratio", "setting": "[21]", "result": 8}, {"measurement": "fold change (FC)", "setting": "[22]", "result": "<=4"}]}
{"smiles": "COc1ccc(-n2nnnc2Nc2ccc(Br)cc2)cc1", "values": [{"measurement": "MIC", "setting": "[1]", "result": 2, "unit": "µg/mL"}, {"measurement": "MIC", "setting": "[2]", "result": 128, "unit": "µg/mL"}, {"measurement": "fractional inhibitory concentration index (FICI)", "setting": "[3]", "result": 0.75}, {"measurement": "fractional inhibitory concentration index (FICI)", "setting": "[4]", "result": 1.5}, {"measurement": "fractional inhibitory concentration index (FICI)", "setting": "[5]", "result": 1.125}, {"measurement": "fractional inhibitory concentration index (FICI)", "setting": "[6]", "result": 0.5}, {"measurement": "fractional inhibitory concentration index (FICI)", "setting": "[7]", "result": 0.75}, {"measurement": "MIC", "setting": "[8]", "result": 0.25, "unit": "µg/mL"}, {"measurement": "MIC", "setting": "[9]", "result": 1, "unit": "µg/mL"}, {"measurement": "MIC", "setting": "[10]", "result": 8, "unit": "µg/mL"}, {"measurement": "MIC", "setting": "[11]", "result": 8, "unit": "µg/mL"}, {"measurement": "MIC", "setting": "[12]", "result": 8, "unit": "µg/mL"}, {"measurement": "MIC", "setting": "[13]", "result": 16, "unit": "µg/mL"}, {"measurement": "MIC", "setting": "[14]", "result": 128, "unit": "µg/mL"}, {"measurement": "MIC", "setting": "[15]", "result": 16, "unit": "µg/mL"}, {"measurement": "MIC", "setting": "[16]", "result": 32, "unit": "µg/mL"}, {"measurement": "MIC", "setting": "[17]", "result": 0.125, "unit": "µg/mL"}, {"measurement": "MIC", "setting": "[18]", "result": 0.5, "unit": "µg/mL"}, {"measurement": "MIC", "setting": "[19]", "result": 1, "unit": "µg/mL"}, {"measurement": "Ratio", "setting": "[20]", "result": 16}, {"measurement": "Ratio", "setting": "[21]", "result": 8}, {"measurement": "fold change (FC)", "setting": "[22]", "result": 4}]}
